Assay results published in ChEMBL document CHEMBL1154189 (J Med Chem, 2009).
Calls of active or inactive are those of the source. The calls are words filed in the database; no cut-off is given here.

Legend:
[1] = tested on: Saccharomyces cerevisiae; assay: Mutagenic activity in Saccharomyces cerevisiae after 3 hrs; format: ADME, organism-based; settings: in vivo
How it was run: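 Tested in a Saccharomyces cerevisiae strain engineered with three phenotypic readouts, with 3 hour incubation against DMSO vehicle.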

[2] = tested on: HuT78; assay: Cytotoxicity against human HUT78 cells assessed as LDH release at 10 mM after 48 hrs
[3] = tested on: HuT78; assay: Cytotoxicity against human HUT78 cells assessed as LDH release at 100 nM after 48 hrs
[4] = tested on: HuT78; assay: Induction of apoptosis in human HUT78 cells assessed as caspase 3/7 activation after 24 hrs by luminometry; format: functional, cell-based
How it was run: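 Hut78 CTCL cells were plated and dosed immediately with ethanol vehicle, test agent, water, or sodium butyrate (positive control), then incubated 24 hours. Caspase-Glo lysis/substrate mix was added, and cleavage of the substrate by caspase 3/7 was read as luminescence. Ethanol-treated cells served as the comparison.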

## Cc1cc2c(cc1C(=O)c1ccc(C(=O)O)cc1)C(C)(C)CCC2(C)C
[1]
  Activity: Non-toxic

## NC(=O)NO [HYDROXYUREA]
[2]
  Activity: 97%

## C=C(c1cc(C(=O)O)cc(C(=O)O)c1)c1cc2c(cc1C)C(C)(C)CCC2(C)C
[1]
  Activity: Non-toxic

## Cc1cc2c(cc1C(=O)c1cc(C(=O)O)cc(C(=O)O)c1)C(C)(C)CCC2(C)C
[1]
  Activity: Non-toxic

## C=C(c1ccc(C(=O)O)cc1)c1cc2c(cc1C)C(C)(C)CCC2(C)C [BEXAROTENE]
[1]
  Activity: Non-toxic

## Cc1cc2c(cc1C(=O)c1ccc(C(=O)O)cc1F)C(C)(C)CCC2(C)C
[3]
  Activity: Active
[1]
  Activity: Non-toxic
[4]
  Activity: inactive

## Cc1cc2c(cc1C(=O)c1cccc(C(=O)O)c1)C(C)(C)CCC2(C)C
[1]
  Activity: Non-toxic

## Cc1cc2c(cc1C(=O)c1ccc(C(=O)O)c([N+](=O)[O-])c1)C(C)(C)CCC2(C)C
[1]
  Activity: Non-toxic

## Cc1cc2c(cc1C(=O)c1ccc(C(=O)O)c(F)c1)C(C)(C)CCC2(C)C
[1]
  Activity: Non-toxic
